What was measured:
[1] = test system: CYP450 isoforms (1A2, 2A6, 2C8, 2C9, 2C19, 2D6, 2E1, 3A4); assay: Cocktail assay of CYP450 isoform activity in pooled human liver microsomes; type: in vitro ADME; conditions: pooled HLMs, 100 μM physcion
Outline: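 Single-concentration screen in pooled human liver microsomes with the test compound at 100 μM, a blank negative control and typical isoform inhibitors as positive controls. Incubation was in 100 mM potassium phosphate, pH 7.4, with an NADPH-generating system after 3 min pre-incubation. Reactions were stopped with acetonitrile (trichloroacetic acid for CYP2A6), and probe metabolites were quantified by HPLC. Triplicate; one-way ANOVA against the negative control.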

[2] = biological target: CYP3A4 (Homo sapiens, UniProt P08684); assay: Time-dependent inhibition of CYP3A4 in HLMs; type: in vitro ADME
CYP3A4, sequence (P08684 whole entry): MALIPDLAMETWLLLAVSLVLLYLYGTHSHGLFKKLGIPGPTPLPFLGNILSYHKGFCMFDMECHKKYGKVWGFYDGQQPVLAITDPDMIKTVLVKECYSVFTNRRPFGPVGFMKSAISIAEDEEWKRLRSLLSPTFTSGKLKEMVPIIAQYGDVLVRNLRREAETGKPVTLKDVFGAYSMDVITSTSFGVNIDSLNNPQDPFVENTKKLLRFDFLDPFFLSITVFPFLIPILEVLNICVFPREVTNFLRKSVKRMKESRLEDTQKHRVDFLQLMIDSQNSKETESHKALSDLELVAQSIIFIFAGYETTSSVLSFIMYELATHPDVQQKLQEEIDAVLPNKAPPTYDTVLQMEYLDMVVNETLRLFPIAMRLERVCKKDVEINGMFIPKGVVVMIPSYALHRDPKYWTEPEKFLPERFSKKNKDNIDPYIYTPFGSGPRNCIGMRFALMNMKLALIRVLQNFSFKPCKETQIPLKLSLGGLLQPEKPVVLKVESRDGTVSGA

[3] = biological target: CYP2C9 (Homo sapiens, UniProt P11712); assay: Time-dependent inhibition of CYP2C9 in HLMs; type: in vitro ADME; conditions: HLMs pre-incubated with physcion 30 min; incubation 5, 10, 15 and 30 min
CYP2C9, sequence (P11712 whole entry): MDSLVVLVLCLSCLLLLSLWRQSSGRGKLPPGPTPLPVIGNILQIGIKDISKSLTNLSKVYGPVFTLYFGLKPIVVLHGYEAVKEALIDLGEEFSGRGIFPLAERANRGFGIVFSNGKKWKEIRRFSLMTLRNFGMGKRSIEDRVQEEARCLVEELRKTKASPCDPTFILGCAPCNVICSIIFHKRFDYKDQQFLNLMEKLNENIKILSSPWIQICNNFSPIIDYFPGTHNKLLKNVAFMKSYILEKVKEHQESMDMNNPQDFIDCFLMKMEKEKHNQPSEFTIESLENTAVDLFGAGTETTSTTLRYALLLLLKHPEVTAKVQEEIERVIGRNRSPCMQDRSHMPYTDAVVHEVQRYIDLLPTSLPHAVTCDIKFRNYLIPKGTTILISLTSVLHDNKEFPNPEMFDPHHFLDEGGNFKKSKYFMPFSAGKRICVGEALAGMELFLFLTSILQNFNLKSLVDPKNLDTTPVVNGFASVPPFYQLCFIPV
Outline: (§1)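 Two-step format: microsomes were pre-incubated with the test compound for 30 min. A 20 μL aliquot was transferred to a second tube with substrate near Km and started with the NADPH-generating system. Incubations ran 5, 10, 15 and 30 min, were stopped with acetonitrile and centrifuged, and residual activity was measured by HPLC. Triplicate.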

[4] = biological target: CYP2D6 (Homo sapiens, UniProt P10635); assay: Time-dependent inhibition of CYP2D6 in HLMs; type: in vitro ADME; conditions: HLMs pre-incubated with physcion 30 min; incubation 5, 10, 15 and 30 min
CYP2D6, sequence (P10635 whole entry): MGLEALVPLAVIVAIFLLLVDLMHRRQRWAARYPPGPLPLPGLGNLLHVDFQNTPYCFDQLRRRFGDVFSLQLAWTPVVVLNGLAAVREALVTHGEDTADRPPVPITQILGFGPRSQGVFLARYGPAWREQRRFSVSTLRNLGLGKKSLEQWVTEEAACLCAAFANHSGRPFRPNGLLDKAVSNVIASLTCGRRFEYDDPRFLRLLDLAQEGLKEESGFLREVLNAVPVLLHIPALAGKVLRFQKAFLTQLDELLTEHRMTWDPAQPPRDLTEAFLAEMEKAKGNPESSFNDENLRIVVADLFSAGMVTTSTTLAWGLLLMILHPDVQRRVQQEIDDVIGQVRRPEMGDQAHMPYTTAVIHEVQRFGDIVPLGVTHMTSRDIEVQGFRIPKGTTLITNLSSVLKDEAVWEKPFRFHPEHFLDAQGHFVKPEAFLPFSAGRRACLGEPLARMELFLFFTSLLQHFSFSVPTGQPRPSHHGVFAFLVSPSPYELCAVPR
Outline: as §1

[5] = after rhubarb extract administration; ref Ding et al. [2003]; Xun et al. [2019]; cited from earlier work
[6] = rats; after administration of Semen Cassiae extract; ref Yang et al. [2015]; cited from earlier work

## COc1cc(O)c2c(c1)C(=O)c1cc(C)cc(O)c1C2=O [physcion, Physcion]
[1]
  Inhibitory effect relative to the positive inhibitors of CYP2C9, 2D6 and 3A4: weaker than the positive inhibitors
[1]; compared with negative control
  Effect on activity of the major CYP450 isoforms: Only the activity of CYP2C9, 2D6 and 3A4 was inhibited
[2]; 0–50 μM physcion, substrate approx. 4-fold Km, 0–30 min
  KI (time-dependent inhibition of CYP3A4): 3.10 µM⁻¹
[2]; HLMs pre-incubated with physcion 30 min, incubation 5, 10, 15 and 30 min
  Time dependence of CYP3A4 inhibition: time-dependent
[3]
  Time dependence of CYP2C9 inhibition: not influenced
[4]
  Time dependence of CYP2D6 inhibition: not influenced
[5]
  Maximum concentration of physcion: 0.032 µg/mL
  Time at which the maximum concentration was reached: 2 h
[6]
  Maximum plasma concentration: 461.85 ± 266.77 ng/mL
  Time of maximum plasma concentration: 0.167 ± 0.002 h

Source: paper PMC10868446 (Pharmaceutical Biology, 2024)
